Experiment [1] deals with Mycobacterium tuberculosis. As to the kind of experiment: Antimycobacterial activity against multidrug-resistant Mycobacterium tuberculosis isolate 16995 assessed as reduction in bacterial cell growth incubated for 7 days by microplate alamar blue assay. The experiment is classed as functional. To be noted: isolate 16995, 168 h. In a few lines:
(§1)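 MABA: H37Rv or clinical MDR isolates (resistant to INH and RFP, Beijing Chest Hospital patients) grown to late log phase in 7H9 with glycerol, Tween 80 and ADC, washed, filtered and frozen. Two-fold compound dilutions with 2 × 10⁵ CFU per well, 37 °C; Alamar blue plus Tween 80 added on day 7, fluorescence (ex 530/em 590) read after 16–24 h. MIC = lowest concentration giving ≥90% fluorescence reduction versus mean of bacterium-only controls; RIF and INH as positive controls.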

Experiment [2] has as its system Mycobacterium tuberculosis. Put plainly: Antimycobacterial activity against multidrug-resistant Mycobacterium tuberculosis isolate 16833 assessed as reduction in bacterial cell growth incubated for 7 days by microplate alamar blue assay. The experiment is classed as functional. To be noted: isolate 16833, 168 h. The method, boiled down: as §1
A general note: Alamar Blue is a resazurin reagent that responds to reducing activity.

The structures appear in SMILES notation. Values after ≈ are worked out from the molar mass of the structure shown. A value given as a limit tells only on which side of the number the result lay.

As to `CCO/N=C(\C)CN1CCN(c2nc(=O)c3cc(C(F)(F)F)cc([N+](=O)[O-])c3s2)CC1`, the MIC90 (usually the lowest concentration that inhibits either 90% of growth or 90% of the strains tested, depending on the study) was 0.01 µg/mL (≈ 0.0218 µM) in experiment [1] and less than 0.016 µg/mL in experiment [2].
For `C/C(CN1CCN(c2nc(=O)c3cc(C(F)(F)F)cc([N+](=O)[O-])c3s2)CC1)=N\OCc1ccccc1`, in that order: 0.01 µg/mL (≈ 0.0192 µM) and less than 0.016 µg/mL.
As for `CCON=C1CCC(CN2CCN(c3nc(=O)c4cc(C(F)(F)F)cc([N+](=O)[O-])c4s3)[C@@H](C)C2)CC1` (some centres undefined), the MIC90 in experiment [1] and in experiment [2] was less than 0.016 µg/mL in each case.
As to `CON=C1CCC(CN2CCN(c3nc(=O)c4cc(C(F)(F)F)cc([N+](=O)[O-])c4s3)C[C@@H]2C)CC1` (some centres undefined), the MIC90 in experiment [1] and in experiment [2] was less than 0.016 µg/mL throughout.
Regarding `CO/N=C(\C)CCN1CCN(c2nc(=O)c3cc(C(F)(F)F)cc([N+](=O)[O-])c3s2)CC1`, the figures for the MIC90 in experiment [1] and in experiment [2] were less than 0.016 µg/mL and 0.017 µg/mL (≈ 0.037 µM), respectively.
For `CON=C1CCC(CN2CCN(c3nc(=O)c4cc(C(F)(F)F)cc([N+](=O)[O-])c4s3)C[C@H]2C)CC1` (some centres undefined), in that order: less than 0.016 µg/mL and less than 0.016 µg/mL.
For `CON=C1CCC(CN2CCN(c3nc(=O)c4cc(C(F)(F)F)cc([N+](=O)[O-])c4s3)[C@@H](C)C2)CC1` (some centres undefined), in that order: less than 0.016 µg/mL and less than 0.016 µg/mL.
For `CCON=C1CCC(CN2CCN(c3nc(=O)c4cc(C(F)(F)F)cc([N+](=O)[O-])c4s3)C[C@H]2C)CC1` (some centres undefined), in that order: less than 0.016 µg/mL and less than 0.016 µg/mL.
Consider `CON=C1CCC(CN2CCN(c3nc(=O)c4cc(C(F)(F)F)cc([N+](=O)[O-])c4s3)CC2)CC1` (centres undefined), for which the MIC90 in experiment [1] and in experiment [2] was less than 0.016 µg/mL each time.
With `CCON=C1CCC(CN2CCN(c3nc(=O)c4cc(C(F)(F)F)cc([N+](=O)[O-])c4s3)C[C@@H]2C)CC1` (some centres undefined), the MIC90 in experiment [1] and in experiment [2] was less than 0.016 µg/mL each time.
`CCON=C1CCC(CN2C(C)CN(c3nc(=O)c4cc(C(F)(F)F)cc([N+](=O)[O-])c4s3)CC2C)CC1` (centres undefined): the MIC90 in experiment [1] and in experiment [2] was less than 0.016 µg/mL each time.
On to `CCO/N=C(\C)CCN1CCN(c2nc(=O)c3cc(C(F)(F)F)cc([N+](=O)[O-])c3s2)CC1`, for which the MIC90 in experiment [1] and in experiment [2] was less than 0.016 µg/mL in each case.
Consider `CCON=C1CCC(CN2CCN(c3nc(=O)c4cc(C(F)(F)F)cc([N+](=O)[O-])c4s3)[C@H](C)C2)CC1` (some centres undefined), for which the MIC90 in experiment [1] and in experiment [2] was less than 0.016 µg/mL in each case.
As for `CCON=C1CC(CN2CCN(c3nc(=O)c4cc(C(F)(F)F)cc([N+](=O)[O-])c4s3)CC2)C1` (centres undefined), the MIC90 in experiment [1] and in experiment [2] was less than 0.016 µg/mL each time.
As for `CCON=C1CCC(CN2CCN(c3nc(=O)c4cc(C(F)(F)F)cc([N+](=O)[O-])c4s3)CC2C)CC1` (centres undefined), the MIC90 in experiment [1] and in experiment [2] was less than 0.016 µg/mL throughout.
Turning to `CON=C1CCC(CN2CCN(c3nc(=O)c4cc(C(F)(F)F)cc([N+](=O)[O-])c4s3)CC2C)CC1` (centres undefined), the MIC90 in experiment [1] and in experiment [2] was less than 0.016 µg/mL throughout.
Take `CCON=C1CCC(CN2CCN(c3nc(=O)c4cc(C(F)(F)F)cc([N+](=O)[O-])c4s3)CC2)CC1` (centres undefined): the MIC90 in experiment [1] and in experiment [2] was less than 0.016 µg/mL throughout.
As for `C/C(CCN1CCN(c2nc(=O)c3cc(C(F)(F)F)cc([N+](=O)[O-])c3s2)CC1)=N\OCc1ccccc1`, the MIC90 in experiment [1] and in experiment [2] was less than 0.016 µg/mL each time.
In the case of `CON=C1CCC(CN2C(C)CN(c3nc(=O)c4cc(C(F)(F)F)cc([N+](=O)[O-])c4s3)CC2C)CC1` (centres undefined), the MIC90 in experiment [1] and in experiment [2] was less than 0.016 µg/mL in each case.
Turning to `NNC(=O)c1ccncc1` [ISONIAZID], the MIC90 in experiment [1] and in experiment [2] was more than 40 µg/mL throughout.
For the molecule `O=c1nc(N2CCN(CC3CCCCC3)CC2)sc2c([N+](=O)[O-])cc(C(F)(F)F)cc12` [MACOZINONE], the MIC90 in experiment [1] and in experiment [2] was less than 0.016 µg/mL throughout.
With `CO[C@H]1/C=C/O[C@@]2(C)Oc3c(C)c(O)c4c(O)c(c(/C=N/N5CCN(C)CC5)c(O)c4c3C2=O)NC(=O)/C(C)=C\C=C\[C@H](C)[C@H](O)[C@@H](C)[C@@H](O)[C@@H](C)[C@H](OC(C)=O)[C@@H]1C` [RIFAMPIN], the MIC90 in experiment [1] and in experiment [2] was more than 40 µg/mL each time.

For the origin of these results see ChEMBL document CHEMBL4359877, “Identification of benzothiazinones containing an oxime functional moiety as new anti-tuberculosis agents” (Eur J Med Chem, 2019).
